ChEMBL document CHEMBL3751694, “1-Piperazinylphthalazines as potential VEGFR-2 inhibitors and anticancer agents: Synthesis and in vitro biological evaluation” (Eur J Med Chem, 2016)

Legend:
Assay type in all cases: functional
M14 = test: Growth inhibition of human M14 cells at 10 uM after 48 hrs by SRB method; details: M14, 48 h, read-out: GI
How it was run: (§1)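 NCI 56-line primary screen at a single 10^-5 M concentration. Cells grown in RPMI 1640 with 5% FBS and 2 mM L-glutamine, plated at 5000–40,000 cells/well, then preincubated for 24 h. Exposure was 48 h at 37 °C and 5% CO2. Adherent cells were fixed with cold TCA at 10% final, suspension cells at 16%. Staining used 0.4% SRB, read at 515 nm. Results are % growth inhibition relative to control.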

SK-MEL-5 = test: Growth inhibition of human SK-MEL-5 cells at 10 uM after 48 hrs by SRB method; details: SK-MEL-5, 48 h, read-out: GI; how it was run: as §1
MDA-MB-468 = test: Growth inhibition of human MDA-MB-468 cells at 10 uM after 48 hrs by SRB method; details: MDA-MB-468, 48 h, read-out: GI; how it was run: as §1
[1] = Growth inhibition of human HOP92 cells at 10 uM after 48 hrs by SRB method; details: HOP-92, 48 h, read-out: GI; how it was run: as §1
[2] = Growth inhibition of human HL-60(TB) cells at 10 uM after 48 hrs by SRB method; details: HL-60, 48 h, read-out: GI
How it was run: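 NCI single-dose primary screen at 10^-5 M, 48 h exposure. Cells grown in RPMI 1640 with 5% FBS and 2 mM L-glutamine. Suspension cells fixed in situ with TCA (final 16%), stained with SRB, absorbance read at 515 nm. Percent growth inhibition calculated against time-zero and untreated control plates.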

[3] = Growth inhibition of human Caki1 cells at 10 uM after 48 hrs by SRB method; details: CAKI-1, 48 h, read-out: GI; how it was run: as §1
[4] = Growth inhibition of human UACC62 cells at 10 uM after 48 hrs by SRB method; details: UACC-62, 48 h, read-out: GI
How it was run: (§2)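 NCI 56-line screen, single-dose primary assay at 10^-5 M. Cells grown in RPMI 1640 with 5% FBS and 2 mM L-glutamine, plated at 5000–40,000 cells/well and held 24 h at 37 °C, 5% CO2 before drug addition. Compound was given from DMSO stock, exposure 48 h, then TCA fixation and SRB staining with absorbance at 515 nm. % growth is taken relative to time-zero and untreated controls.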

[5] = Growth inhibition of human PC3 cells at 10 uM after 48 hrs by SRB method; details: PC-3, 48 h, read-out: GI; how it was run: as §1
[6] = Growth inhibition of human HCT15 cells at 10 uM after 48 hrs by SRB method; details: HCT-15, 48 h, read-out: GI; how it was run: as §1
SR = test: Growth inhibition of human SR cells at 10 uM after 48 hrs by SRB method; details: read-out: GI; how it was run: as §1
T47D = test: Growth inhibition of human T47D cells at 10 uM after 48 hrs by SRB method; details: read-out: GI; how it was run: as §2
KM12 = test: Growth inhibition of human KM12 cells at 10 uM after 48 hrs by SRB method; details: KM12, 48 h, read-out: GI; how it was run: as §1
[7] = Growth inhibition of human COLO205 cells at 10 uM after 48 hrs by SRB method; details: COLO 205, 48 h, read-out: GI; how it was run: as §1
[8] = Growth inhibition of human OVCAR8 cells at 10 uM after 48 hrs by SRB method; details: OVCAR-8, 48 h, read-out: GI; how it was run: as §1
CCRF-CEM = test: Growth inhibition of human CCRF-CEM cells at 10 uM after 48 hrs by SRB method; details: read-out: GI; how it was run: as §1
HT-29 = test: Growth inhibition of human HT-29 cells at 10 uM after 48 hrs by SRB method; details: HT-29, 48 h, read-out: GI; how it was run: as §1
[9] = Growth inhibition of human BT549 cells at 10 uM after 48 hrs by SRB method; details: BT-549, 48 h, read-out: GI; how it was run: as §1
A498 = test: Growth inhibition of human A498 cells at 10 uM after 48 hrs by SRB method; details: A498, 48 h, read-out: GI; how it was run: as §1
MDA-MB-231 = test: Growth inhibition of human MDA-MB-231 cells at 10 uM after 48 hrs by SRB method; details: MDA-MB-231, 48 h, read-out: GI; how it was run: as §1
NCI-H522 = test: Growth inhibition of human NCI-H522 cells at 10 uM after 48 hrs by SRB method; details: NCI-H522, 48 h, read-out: GI; how it was run: as §1
[10] = Growth inhibition of human SF268 cells at 10 uM after 48 hrs by SRB method; details: SF-268, 48 h, read-out: GI; how it was run: as §1
[11] = Growth inhibition of human UO31 cells at 10 uM after 48 hrs by SRB method; details: UO-31, 48 h, read-out: GI; how it was run: as §2
K562 = test: Growth inhibition of human K562 cells at 10 uM after 48 hrs by SRB method; details: K562, 48 h, read-out: GI; how it was run: as §1
[12] = Growth inhibition of human TK10 cells at 10 uM after 48 hrs by SRB method; details: TK-10, 48 h, read-out: GI; how it was run: as §2
[13] = Growth inhibition of human MOLT4 cells at 10 uM after 48 hrs by SRB method; details: MOLT-4, 48 h, read-out: GI; how it was run: as §1
786-0 = test: Growth inhibition of human 786-0 cells at 10 uM after 48 hrs by SRB method; details: 786-0, 48 h, read-out: GI; how it was run: as §1
[14] = Growth inhibition of human […] cells at 10 uM after 48 hrs by SRB method; details: read-out: GI; how it was run: as §1
A549 = test: Growth inhibition of human A549 cells at 10 uM after 48 hrs by SRB method; details: A549, 48 h, read-out: GI; how it was run: as §1
[15] = Growth inhibition of human HCT116 cells at 10 uM after 48 hrs by SRB method; details: HCT-116, 48 h, read-out: GI; how it was run: as §1
MCF7 = test: Growth inhibition of human MCF7 cells at 10 uM after 48 hrs by SRB method; details: MCF7, 48 h, read-out: GI; how it was run: as §1
NCI-H226 = test: Growth inhibition of human NCI-H226 cells at 10 uM after 48 hrs by SRB method; details: NCI-H226, 48 h, read-out: GI; how it was run: as §1
NCI-H460 = test: Growth inhibition of human NCI-H460 cells at 10 uM after 48 hrs by SRB method; details: NCI-H460, 48 h, read-out: GI; how it was run: as §1
ACHN = test: Growth inhibition of human ACHN cells at 10 uM after 48 hrs by SRB method; details: read-out: GI; how it was run: as §1
SK-MEL-2 = test: Growth inhibition of human SK-MEL-2 cells at 10 uM after 48 hrs by SRB method; details: SK-MEL-2, 48 h, read-out: GI; how it was run: as §1
SN12C = test: Growth inhibition of human SN12C cells at 10 uM after 48 hrs by SRB method; details: read-out: GI; how it was run: as §1
NCI/ADR-RES = test: Growth inhibition of human NCI/ADR-RES cells at 10 uM after 48 hrs by SRB method; details: read-out: GI; how it was run: as §1
[16] = Growth inhibition of human UACC257 cells at 10 uM after 48 hrs by SRB method; details: UACC-257, 48 h, read-out: GI; how it was run: as §2
[17] = Growth inhibition of human IGROV1 cells at 10 uM after 48 hrs by SRB method; details: IGROV-1, 48 h, read-out: GI; how it was run: as §1

Row | SMILES | inhibition of growth at 10 µM (M14) [%] | inhibition of growth at 10 µM (SK-MEL-5) [%] | inhibition of growth at 10 µM (MDA-MB-468) [%] | inhibition of growth at 10 µM [1] [%] | inhibition of growth at 10 µM [2] [%] | inhibition of growth at 10 µM [4] [%] | inhibition of growth at 10 µM [5] [%] | inhibition of growth at 10 µM [6] [%] | inhibition of growth at 10 µM (SR) [%] | inhibition of growth at 10 µM (T47D) [%] | inhibition of growth at 10 µM [7] [%] | inhibition of growth at 10 µM [8] [%] | inhibition of growth at 10 µM (HT-29) [%] | inhibition of growth at 10 µM [9] [%] | inhibition of growth at 10 µM (A498) [%] | inhibition of growth at 10 µM (MDA-MB-231) [%] | inhibition of growth at 10 µM (NCI-H522) [%] | inhibition of growth at 10 µM [11] [%] | inhibition of growth at 10 µM [13] [%] | inhibition of growth at 10 µM [14] [%] | further results
1 | CCOC(=O)c1sc(NC(=O)CN2CCN(c3nnc(-c4ccccc4)c4ccccc34)CC2)nc1C | 32 | 33 | 49 | 38 | 43 | 34 | 57 | 44 | 64 | 68 | 34 | 33 | 50 | 33 | 37 | 49 | 64 | 46 | 59 | 53 | inhibition of growth at 10 µM [3]: 35%; inhibition of growth at 10 µM (KM12): 30%; inhibition of growth at 10 µM (CCRF-CEM): 34%; inhibition of growth at 10 µM [10]: 32%; inhibition of growth at 10 µM (K562): 34%; inhibition of growth at 10 µM [12]: 36%; inhibition of growth at 10 µM (786-0): 31%; inhibition of growth at 10 µM (A549): 33%
2 | O=C(CN1CCN(c2nnc(-c3ccccc3)c3ccccc23)CC1)Nc1nc(-c2ccccc2)cs1 | 44 | 77 | 59 | 47 | 50 | 44 | 62 | 51 | 57 | 85 | 54 | 44 | 34 | 40 | 54 | 38 | 58 | 90 | 70 | 56 | inhibition of growth at 10 µM [15]: 38%; inhibition of growth at 10 µM (MCF7): 53%; inhibition of growth at 10 µM (NCI-H226): 38%; inhibition of growth at 10 µM (CCRF-CEM): 53%; inhibition of growth at 10 µM (NCI-H460): 45%; inhibition of growth at 10 µM (ACHN): 31%; inhibition of growth at 10 µM (SK-MEL-2): 40%; inhibition of growth at 10 µM (SN12C): 32%; inhibition of growth at 10 µM (K562): 50%; inhibition of growth at 10 µM [12]: 30%; inhibition of growth at 10 µM (NCI/ADR-RES): 45%; inhibition of growth at 10 µM (A549): 48%; inhibition of growth at 10 µM [16]: 48%
3 | CC(=O)c1sc(NC(=O)CN2CCN(c3nnc(-c4ccccc4)c4ccccc34)CC2)nc1C |  | 33 | 49 | 70 |  |  | 53 |  | 49 | 81 | 30 |  | 31 | 34 | 45 | 41 | 41 | 43 | 52 | 45 | inhibition of growth at 10 µM [17]: 40%
